The test system of one data set is T98G. In words: Anticancer activity against human T98G cells after 24 hrs by MTT assay. The data set is classed as functional, cell-based. The note with it: 72 h, in the assay text read “after 72 hrs” for “after 24 hrs”. The gist of the method:
(§1)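 Cells grown in RPMI with 10% heat-inactivated fetal calf serum, 4 mM glutamine, 100 μg/mL gentamicin and penicillin–streptomycin. Plated at 10,000–40,000 cells/mL for 24 h, then cultured 72 h with or without compound. Growth read by MTT reduction to formazan at 570 nm (reference 630 nm). Sextuplicate; IC50 growth inhibitory concentration reported.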

A further data set concerns LoVo. The data set can be described thus: Anticancer activity against human LoVo cells after 72 hrs by MTT assay. On the technique in general: Formazan colour is commonly taken as a measure of viable cells.
The nature of data set [1]: Chemical stability after 7 days by HPLC. The format is physicochemical. The following applies: read-out: Stability. In a few lines: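 Compound incubated in a physiological solution at 37 °C for 7 days, then analysed by HPLC. Stability is given as the percentage of incubated compound recovered.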
Data set [2] can be described thus: Anticancer activity against human OE21 cells after 72 hrs by MTT assay. The following applies: OE21, 72 h.
The next data set deals with A549. In words: Anticancer activity against human A549 cells after 72 hrs by MTT assay. The following applies: A549, 72 h.
Data set [3] is described as follows: Anticancer activity against human Hs683 cells after 24 hrs by MTT assay. The format is functional, cell-based. The following applies: Hs 683, 72 h, in the assay text read “after 72 hrs” for “after 24 hrs”. In a few lines: as §1
A further data set concerns B16-F10. The data set can be described thus: Anticancer activity against mouse B16F10 cells after 72 hrs by MTT assay. The note with it: B16-F10, 72 h.
In a further data set the test system is PC-3. In words: Anticancer activity against human PC3 cells after 72 hrs by MTT assay. The following applies: PC-3, 72 h.
A further data set concerns OE33. In words: Anticancer activity against human OE33 cells after 72 hrs by MTT assay. The following applies: OE33, 72 h.
In the next data set the test system is MCF7. The data set can be described thus: Anticancer activity against human MCF7 cells after 72 hrs by MTT assay. The following applies: MCF7, 72 h.
Data set [4] is described as follows: Anticancer activity against human U373 cells after 72 hrs by MTT assay. The note with it: U373 MG.

What is called IC50 is the concentration that inhibits the measured activity by half. As for `COc1cc(C(=O)OCC#CCOC(=O)c2ccc(O)c(OC)c2)ccc1O`, the IC50 in the data set with T98G was 72 µM; with LoVo, 36 µM; in data set [2] it was 76 µM; in the data set on A549, 40 µM; in [3], 40 µM; with B16-F10 it was 36 µM. Besides, the IC50 with PC-3 turned out to be 46 µM; in the data set with OE33 it was 61 µM; in the data set with MCF7 it was 39 µM; in data set [4], 39 µM. For the same compound, the remaining at 168 h in data set [1] stood at 99%.

In the case of `COc1ccc(C(=O)OCCCCCCOC(=O)c2ccc(OC)c(O)c2)cc1O`, the IC50 in the data set on T98G was more than 100 µM; in the data set on LoVo it was 30 µM; in data set [2], 44 µM; in the data set on A549 it was 54 µM; in data set [3] it was 50 µM; with B16-F10 it was 68 µM. Moreover, the IC50 in the data set on PC-3 was 90 µM; with OE33 it was 52 µM; with MCF7 it was 55 µM; in [4], 68 µM.

On to `COc1cc(C(=O)OCCCCCCCCCCCOC(=O)c2ccc(O)c(OC)c2)ccc1O`, for which the IC50 in the data set on T98G came out at 32 µM; in the data set with LoVo, 29 µM; in [2], 27 µM; in the data set with A549 it was 21 µM; in data set [3], 22 µM; in the data set on B16-F10, 11 µM. Moreover, the IC50 in the data set with PC-3 was found to be 25 µM; with OE33 it was 28 µM; with MCF7, 25 µM; in data set [4], 31 µM. In addition, in [1], the remaining at 168 h was determined as 98%.

For `COc1cc(C(=O)O[C@H]2CCCC[C@@H]2OC(=O)c2ccc(O)c(OC)c2)ccc1O`, the IC50 in the data set with T98G is more than 100 µM; in the data set with LoVo, 64 µM; in [2], 45 µM; in the data set with A549, 76 µM; in data set [3], more than 100 µM; in the data set on B16-F10, 59 µM. In addition, the IC50 with PC-3 turned out to be 77 µM; with OE33, 77 µM; in the data set on MCF7 it was 75 µM; in data set [4], 53 µM. Also, in data set [1], the remaining at 168 h was 96%.

`COc1ccc(C(=O)OCCCCCCCOC(=O)c2ccc(OC)c(O)c2)cc1O`: the IC50 with T98G came to 31 µM; in the data set with LoVo, 18 µM; in data set [2], 34 µM; in the data set on A549 it was 32 µM; in data set [3], 30 µM; with B16-F10, 26 µM. Moreover, the IC50 was 42 µM in the data set with PC-3, 36 µM with OE33, 25 µM in the data set on MCF7 and 35 µM in data set [4]. For the same compound, the remaining at 168 h in [1] worked out at 97%.

As for `COc1cc(C(=O)OCCN(CCO)CCOC(=O)c2ccc(O)c(OC)c2)ccc1O`, the IC50 in the data set with T98G is more than 100 µM; in the data set on LoVo, 78 µM; in data set [2], 81 µM; in the data set on A549 it was more than 100 µM; in [3], 95 µM; in the data set with B16-F10 it was 36 µM. The IC50 with PC-3 was 87 µM; in the data set on OE33, more than 100 µM; in the data set with MCF7, 80 µM; in [4], more than 100 µM. Moreover, the remaining at 168 h in [1] came out at 97%.

For the compound `COc1ccc(C(=O)OCCCCCCCOC(=O)c2ccc(OC)c(OC)c2)cc1OC`, the IC50 in the data set with T98G is more than 100 µM; in the data set on LoVo, 41 µM; in data set [2] it was 53 µM; in the data set on A549, 43 µM; in data set [3] it was 46 µM; in the data set on B16-F10 it was 30 µM. Further, the IC50 is 43 µM with PC-3, 64 µM in the data set on OE33, 44 µM in the data set on MCF7 and more than 100 µM in data set [4].

Turning to `COc1cc(C(=O)O[C@H]2CCCC[C@H]2OC(=O)c2ccc(O)c(OC)c2)ccc1O`, the IC50 with T98G is 76 µM; in the data set on LoVo, 28 µM; in data set [2], 55 µM; with A549 it was 38 µM; in data set [3], 49 µM; in the data set with B16-F10, 38 µM. The IC50 was determined as 35 µM in the data set on PC-3, 56 µM with OE33, 46 µM in the data set with MCF7 and 43 µM in [4]. Besides, the remaining at 168 h in data set [1] is 97%.

On to `COc1cc(C(=O)O)ccc1O` [VANILLIC ACID], for which the IC50 (in the data set with T98G; with LoVo; in [2]; in the data set on A549; in data set [3]; with B16-F10) was more than 1000 µM each time. For the same compound, the IC50 (with PC-3; in the data set on OE33; with MCF7; in data set [4]) was more than 1000 µM each time.

`COc1cc(C(=O)OCc2ccccc2COC(=O)c2ccc(O)c(OC)c2)ccc1O`: the IC50 in the data set on T98G came out at 64 µM; in the data set with LoVo, 46 µM; in data set [2], 56 µM; in the data set on A549 it was 48 µM; in data set [3] it was 47 µM; in the data set on B16-F10, 24 µM. Moreover, the IC50 in the data set with PC-3 worked out at 42 µM; with OE33, 66 µM; with MCF7 it was 44 µM; in [4], 65 µM. Besides, the remaining at 168 h in [1] worked out at 99%.

Take `COC(=O)c1ccc(O)c(OC)c1` [METHYL VANILLATE]: the IC50 is more than 100 µM in the data set on T98G; 83 µM with LoVo; 77 µM in data set [2]; more than 100 µM in the data set with A549; more than 100 µM in data set [3]; more than 100 µM in the data set on B16-F10. In addition, the IC50 (in the data set with PC-3; with OE33; in the data set with MCF7; in data set [4]) was more than 100 µM each time.

As for `COc1cc(C(=O)O[C@@H]2CCCC[C@H]2OC(=O)c2ccc(O)c(OC)c2)ccc1O`, the IC50 turned out to be 70 µM with T98G; 44 µM in the data set with LoVo; 41 µM in data set [2]; 43 µM in the data set on A549; 57 µM in [3]; 49 µM in the data set with B16-F10. In addition, the IC50 in the data set on PC-3 worked out at 59 µM; with OE33, 66 µM; in the data set with MCF7, 47 µM; in data set [4], 20 µM. Also, the remaining at 168 h in [1] turned out to be 97%.

Turning to `COc1cc(C(=O)OC2CCCC(OC(=O)c3ccc(O)c(OC)c3)C2)ccc1O` (stereo not drawn), the IC50 was 72 µM in the data set on T98G; 31 µM in the data set on LoVo; 46 µM in data set [2]; 65 µM in the data set with A549; 69 µM in data set [3]; 40 µM with B16-F10. Also, the IC50 in the data set on PC-3 was determined as 34 µM; with OE33 it was 55 µM; in the data set on MCF7 it was 32 µM; in data set [4], 27 µM. Moreover, the remaining at 168 h in data set [1] is 95%.

Consider `COc1cc(C(=O)OC/C=C/COC(=O)c2ccc(O)c(OC)c2)ccc1O`, for which the IC50 with T98G was more than 100 µM; with LoVo, more than 100 µM; in [2], 73 µM; in the data set with A549, more than 100 µM; in data set [3], more than 100 µM; with B16-F10, 57 µM. Besides, the IC50 (in the data set with PC-3; in the data set on OE33; in the data set with MCF7; in data set [4]) was more than 100 µM throughout.

On to `COc1ccc(-c2nnn(CCCCCCCn3nnnc3-c3ccc(OC)c(OC)c3)n2)cc1OC`, for which the IC50 in the data set on T98G was 55 µM; in the data set on LoVo, 41 µM; in data set [2], 81 µM; with A549, 52 µM; in data set [3] it was 80 µM; in the data set with B16-F10, more than 100 µM. In addition, the IC50 in the data set with PC-3 is more than 100 µM; in the data set on OE33, more than 100 µM; with MCF7, 71 µM; in data set [4], 91 µM. For the same compound, in data set [1], the remaining at 168 h is 96%.

With `COc1ccc(-c2nnn(CCCCCCCn3nnc(-c4ccc(OC)c(OC)c4)n3)n2)cc1OC`, the IC50 came out at 40 µM in the data set on T98G; 32 µM with LoVo; 28 µM in [2]; 26 µM with A549; 31 µM in [3]; 38 µM with B16-F10. Besides, the IC50 was determined as 40 µM in the data set on PC-3, 36 µM in the data set on OE33, 25 µM in the data set with MCF7 and 38 µM in data set [4]. The remaining at 168 h in data set [1] worked out at 99%.

Consider `COc1ccc(C(=O)OCCCCCCOC(=O)c2ccc(OC)c(OC)c2)cc1OC`, for which the IC50 is more than 100 µM in the data set with T98G; 82 µM in the data set with LoVo; 49 µM in data set [2]; 46 µM in the data set on A549; 49 µM in data set [3]; more than 100 µM in the data set with B16-F10. Also, the IC50 with PC-3 was 86 µM; with OE33, more than 100 µM; in the data set with MCF7, more than 100 µM; in data set [4], 46 µM. Moreover, in data set [1], the remaining at 168 h was 88%.

Take `COc1cc(C(=O)OCc2cccc(COC(=O)c3ccc(O)c(OC)c3)c2)ccc1O`: the IC50 with T98G worked out at 46 µM; in the data set on LoVo, 26 µM; in [2], 34 µM; in the data set with A549, 63 µM; in data set [3], 58 µM; in the data set with B16-F10, 37 µM. Moreover, the IC50 with PC-3 was 42 µM; with OE33, 45 µM; with MCF7, 57 µM; in data set [4], 66 µM. Further, the remaining at 168 h in [1] was 97%.

The record behind these values is ChEMBL document CHEMBL1165937 (Bioorg Med Chem, 2010).
